In brackets after ≈: the same amount, converted by molar mass.
Columns and labels:
RAW264.7 [1] = experiment: Inhibition of EthR in Mycobacterium tuberculosis H37Rv expressing GFP infected in mouse RAW264.7 cells assessed as potentiation of ethionamide-induced inhibition of intracellular bacterial growth after 5 days by microscopic analysis; assay type: cell-based
[2] = Inhibition of EthR in Mycobacterium tuberculosis H37Rv expressing GFP infected in mouse RAW264.7 cells assessed as concentration required to ethionamide-induced 50% inhibition of bacterial growth after 5 days by microscopic analysis; assay type: cell-based; details: RAW264.7, 120 h
How it was run: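 Raw264.7 macrophages infected with M. tuberculosis H37Rv-GFP (MOI 1:1, 2 h, 37 °C, shaking); extracellular bacilli killed with amikacin 20 μM for 1 h. Cells added to wells holding ethionamide fixed at 0.1 μg/mL plus ten 2-fold dilutions of compound. Incubated 5 days at 37 °C, 5% CO2. Macrophages stained with SYTO 60, then imaged by automated confocal microscopy. Read-out is % infected cells. EC50 is the mean of two experiments.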

RAW264.7 [3] = experiment: Cytotoxicity against mouse RAW264.7 cells at > 30 uM; assay type: cell-based
[4] = Half life in CD1 mouse liver microsomes by LC-MS-MS analysis; assay type: ADME, Microsome
How it was run: (§1)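 Male CD-1 mouse liver microsomes (0.6 mg protein/mL), compound 1 μM with 1% methanol vehicle, 5 mM MgCl2, 1 mM NADP, 5 mM glucose-6-phosphate, 0.4 U/mL G6PDH, 50 mM potassium phosphate pH 7.4, 37 °C, duplicates.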

Liver = experiment: (§2) Intrinsic clearance in CD1 mouse liver microsomes by LC-MS-MS analysis; assay type: ADME, Microsome; details: mouse, microsomes; how it was run: as §1
[5] = target: HTH-type transcriptional regulator EthR (Mycobacterium tuberculosis, UniProt P9WMC1); experiment: Inhibition of Mycobacterium tuberculosis EthR interaction to ethA promoter after 5 mins by surface plasmon resonance assay
[6] = as §2; assay type: ADME, Microsome; details: CD1, mouse, liver microsomes; how it was run: as §1
[7] = Solubility of the compound at pH 7.4 after 24 hrs; assay type: physicochemical; details: buffer
How it was run: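 A 10 mM DMSO solution was diluted into PBS pH 7.4 or methanol and shaken gently 24 h at room temperature. It was then centrifuged and passed through a 0.45 μm filter. Filtrate was diluted in methanol and read by LC-MS-MS. Solubility was taken from the PBS/methanol mass-signal area ratio.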

Chain of HTH-type transcriptional regulator EthR (P9WMC1 whole entry): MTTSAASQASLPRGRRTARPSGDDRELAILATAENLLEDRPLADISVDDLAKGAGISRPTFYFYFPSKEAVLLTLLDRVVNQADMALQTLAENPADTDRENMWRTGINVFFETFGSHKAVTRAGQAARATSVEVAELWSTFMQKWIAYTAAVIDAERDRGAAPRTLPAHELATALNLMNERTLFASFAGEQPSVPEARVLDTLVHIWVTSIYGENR

`COc1ccc(CC(=O)N2CCC(c3nc(-c4cccs4)no3)CC2)cc1` gave a fold change (FC) (RAW264.7 [1]) of 10 and an EC50 [2] of over 5 µM.
Compound `CC(CC(=O)N1CCC(c2nc(-c3cccs3)no2)CC1)C(F)(F)F` (stereo unspecified) has an EC50 [2] of over 5 µM.
For `O=C(CCC(F)(C(F)(F)F)C(F)(F)F)N1CCC(c2nc(-c3cccs3)no2)CC1`, the EC50 [2] was over 5 µM.
Work on `O=C(Cc1ccccc1F)N1CCC(c2nc(-c3cccs3)no2)CC1` yielded a fold change (FC) (RAW264.7 [1]) of 10 and an EC50 [2] of over 5 µM.
Compound `O=C(CCC1CCCCC1)N1CCC(c2nc(-c3cccs3)no2)CC1` has an EC50 [2] of 1.8 µM.
For `CC(C)CCC(=O)N1CCC(c2nc(-c3cccs3)no2)CC1`, the Activity (RAW264.7 [3]) was “Toxic” and the EC50 [2] was 0.1 µM.
In the case of `O=C(CCC(F)(F)F)N1CCC[C@@H](c2nc(-c3cccs3)no2)C1`, the EC50 [2] is reported as over 5 µM.
With `O=C(CCC(F)(F)F)N1CCC(c2nc(-c3cccs3)no2)CC1` the Activity (RAW264.7 [3]) was “Non-toxic”, the half-life [4] was 5 min and the CL (Liver) was 213 µL/min/mg. For the same compound, the EC50 [2] was 0.1 µM.
With `O=C(CC1CCCCC1)N1CCC(c2nc(-c3cccs3)no2)CC1` the Activity (RAW264.7 [3]) was “Toxic” and the EC50 [2] was 0.3 µM.
`O=C(Cc1ccccc1)N1CCC(c2nc(-c3cccs3)no2)CC1` gave an IC50 [5] of 5.6 µM, a fold change (FC) (RAW264.7 [1]) of 10 and an EC50 [2] of 2.1 µM.
`COCCC(=O)N1CCC(c2nc(-c3cccs3)no2)CC1` gave an EC50 [2] of over 5 µM.
Compound `O=C(Cc1ccc(F)cc1)N1CCC(c2nc(-c3cccs3)no2)CC1` has a fold change (FC) (RAW264.7 [1]) of 10 and an EC50 [2] of 0.8 µM.
In the case of `N#CCC(=O)N1CCC(c2nc(-c3cccs3)no2)CC1`, the half-life [4] is reported as 91 min, the microsomal CLint [6] is reported as 11 µL/min/mg and the solubility at 24 h [7] is reported as 194 µg/mL (≈ 642 µM). For the same compound, the EC50 [2] was 1.5 µM.
Work on `O=C(Cc1cccc(C(F)(F)F)c1)N1CCC(c2nc(-c3cccs3)no2)CC1` yielded a fold change (FC) (RAW264.7 [1]) of 10 and an EC50 [2] of over 5 µM.
`O=C(CCc1cccs1)N1CCC(c2nc(-c3cccs3)no2)CC1` showed a fold change (FC) (RAW264.7 [1]) of 10 and an EC50 [2] of over 5 µM.
For `COc1cccc(CC(=O)N2CCC(c3nc(-c4cccs4)no3)CC2)c1`, the fold change (FC) (RAW264.7 [1]) was 10 and the EC50 [2] was over 5 µM.
For `O=C(CC1CCCC1)N1CCC(c2nc(-c3cccs3)no2)CC1`, the Activity (RAW264.7 [3]) was “Toxic” and the EC50 [2] was 0.4 µM.
`CC(C)CC(=O)N1CCC(c2nc(-c3cccs3)no2)CC1` showed an EC50 [2] of 2.5 µM.
`O=C(CCC(F)(F)F)N1CC(c2nc(-c3cccs3)no2)C1` showed an EC50 [2] of over 5 µM.
`O=C(Cc1ccc(C(F)(F)F)cc1)N1CCC(c2nc(-c3cccs3)no2)CC1` gave a fold change (FC) (RAW264.7 [1]) of 10 and an EC50 [2] of over 5 µM.
Compound `O=C(Cc1cccc(Cl)c1)N1CCC(c2nc(-c3cccs3)no2)CC1` has a fold change (FC) (RAW264.7 [1]) of 10 and an EC50 [2] of over 5 µM.
`O=C(c1ccccc1)N1CCC(c2nc(-c3cccs3)no2)CC1` gave a fold change (FC) (RAW264.7 [1]) of 10 and an EC50 [2] of over 5 µM.
`O=C(CC(F)(F)F)N1CCC(c2nc(-c3cccs3)no2)CC1` gave an EC50 [2] of 1.3 µM.
With `O=C(CC1CC1)N1CCC(c2nc(-c3cccs3)no2)CC1` the Activity (RAW264.7 [3]) was “Non-toxic”, the IC50 [5] was 1.1 µM and the solubility at 24 h [7] was 64 µg/mL (≈ 202 µM). For the same compound, the EC50 [2] was 0.2 µM.
With `CCCCC(=O)N1CCC(c2nc(-c3cccs3)no2)CC1` the EC50 [2] was 1.1 µM.
`O=C(CCC(F)(F)F)N1CCC[C@H](c2nc(-c3cccs3)no2)C1` showed an EC50 [2] of over 5 µM.
Compound `O=C(Cc1ccc(Cl)cc1)N1CCC(c2nc(-c3cccs3)no2)CC1` has a fold change (FC) (RAW264.7 [1]) of 10 and an EC50 [2] of 2.2 µM.
`CCC(=O)N1CCC(c2nc(-c3cccs3)no2)CC1` gave an EC50 [2] of over 5 µM.
Compound `O=C(Cc1ncc[nH]1)N1CCC(c2nc(-c3cccs3)no2)CC1` has a fold change (FC) (RAW264.7 [1]) of 10 and an EC50 [2] of over 5 µM.
In the case of `O=C(Cc1cccnc1)N1CCC(c2nc(-c3cccs3)no2)CC1`, the fold change (FC) (RAW264.7 [1]) is reported as 10 and the EC50 [2] is reported as over 5 µM.
Work on `CC(C)(C)CCC(=O)N1CCC(c2nc(-c3cccs3)no2)CC1` yielded an EC50 [2] of over 5 µM.
`CC(CC(F)(F)F)C(=O)N1CCC(c2nc(-c3cccs3)no2)CC1` (stereo unspecified) showed an EC50 [2] of over 5 µM.
With `O=C(Cc1cccc(F)c1)N1CCC(c2nc(-c3cccs3)no2)CC1` the fold change (FC) (RAW264.7 [1]) was 10 and the EC50 [2] was over 5 µM.
With `O=C(CC(O)C(F)(F)F)N1CCC(c2nc(-c3cccs3)no2)CC1` (stereo unspecified) the EC50 [2] was over 5 µM.
`O=C(CCC(F)(F)F)N1CC[C@H](c2nc(-c3cccs3)no2)C1` gave an EC50 [2] of 1.6 µM.
In the case of `O=C(CCC(F)(F)F)N1CC[C@@H](c2nc(-c3cccs3)no2)C1`, the Activity (RAW264.7 [3]) is reported as “Non-toxic”, the half-life [4] is reported as 298 min and the solubility at 24 h [7] is reported as 80 µg/mL (≈ 232 µM). It also gave an EC50 [2] of 0.4 µM.
`CC(C)[C@H](N)C(=O)N1CCC(c2nc(-c3cccs3)no2)CC1` showed an EC50 [2] of over 5 µM.
`CCCC(=O)N1CCC(c2nc(-c3cccs3)no2)CC1` gave an EC50 [2] of 2.1 µM.
`CC(C)(C)CC(=O)N1CCC(c2nc(-c3cccs3)no2)CC1` showed an EC50 [2] of over 5 µM.
In the case of `COc1ccccc1CC(=O)N1CCC(c2nc(-c3cccs3)no2)CC1`, the fold change (FC) (RAW264.7 [1]) is reported as 10 and the EC50 [2] is reported as over 5 µM.
With `Cc1cccc(CC(=O)N2CCC(c3nc(-c4cccs4)no3)CC2)c1` the fold change (FC) (RAW264.7 [1]) was 10 and the EC50 [2] was over 5 µM.
With `[N-]=[N+]=NCC(=O)N1CCC(c2nc(-c3cccs3)no2)CC1` the EC50 [2] was 1.2 µM.
Work on `O=C(Cc1cccs1)N1CCC(c2nc(-c3cccs3)no2)CC1` yielded an IC50 [5] of 0.5 µM, a half-life [4] of 3 min and a microsomal CLint [6] of 412 µL/min/mg. The solubility at 24 h [7] was 22 µg/mL (≈ 61.2 µM) and the EC50 [2] was 0.1 µM.
`COCC(=O)N1CCC(c2nc(-c3cccs3)no2)CC1` gave an EC50 [2] of over 5 µM.
With `CC(C)CC(O)C(=O)N1CCC(c2nc(-c3cccs3)no2)CC1` (stereo unspecified) the EC50 [2] was over 5 µM.
`CC(C)C[C@H](N)C(=O)N1CCC(c2nc(-c3cccs3)no2)CC1` gave an EC50 [2] of over 5 µM.
`O=C(Cc1ccccc1C(F)(F)F)N1CCC(c2nc(-c3cccs3)no2)CC1` showed a fold change (FC) (RAW264.7 [1]) of 10 and an EC50 [2] of over 5 µM.
`CC1CCC(CC(=O)N2CCC(c3nc(-c4cccs4)no3)CC2)CC1` (stereo unspecified) gave an EC50 [2] of over 5 µM.
`O=C(Cc1ccccn1)N1CCC(c2nc(-c3cccs3)no2)CC1` showed a fold change (FC) (RAW264.7 [1]) of 10 and an EC50 [2] of over 5 µM.
For `CC(=O)N1CCC(c2nc(-c3cccs3)no2)CC1`, the EC50 [2] was over 5 µM.
`O=C(NCC(F)(F)F)N1CCC(c2nc(-c3cccs3)no2)CC1` showed an EC50 [2] of over 5 µM.
`O=C(O)CCC(=O)N1CCC(c2nc(-c3cccs3)no2)CC1` gave an EC50 [2] of over 5 µM.
In the case of `O=C(Cc1ccncc1)N1CCC(c2nc(-c3cccs3)no2)CC1`, the fold change (FC) (RAW264.7 [1]) is reported as 10 and the EC50 [2] is reported as over 5 µM.
`Cc1ccccc1CC(=O)N1CCC(c2nc(-c3cccs3)no2)CC1` gave a fold change (FC) (RAW264.7 [1]) of 10 and an EC50 [2] of over 5 µM.
With `Cc1ccc(CC(=O)N2CCC(c3nc(-c4cccs4)no3)CC2)cc1` the fold change (FC) (RAW264.7 [1]) was 10 and the EC50 [2] was over 5 µM.
In the case of `O=S(=O)(CCC(F)(F)F)N1CCC(c2nc(-c3cccs3)no2)CC1`, the EC50 [2] is reported as over 5 µM.
For `O=C(CCC(F)(F)F)NCCCc1nc(-c2cccs2)no1`, the EC50 [2] was over 5 µM.
With `CC(C)NCC(O)COc1cccc2ccccc12` (stereo unspecified) [PROPRANOLOL] the half-life [4] was 13 min.
Work on `O=C(Cc1ccccc1Cl)N1CCC(c2nc(-c3cccs3)no2)CC1` yielded a fold change (FC) (RAW264.7 [1]) of 10 and an EC50 [2] of over 5 µM.

Reference: ChEMBL document CHEMBL1773054, “Ethionamide boosters: synthesis, biological activity, and structure-activity relationships of a series of 1,2,4-oxadiazole EthR inhibitors” (J Med Chem, 2011)
